# Screens from PubChem.
# Most compounds without a hit are left out; they make up all but 2.6% or so of the library.
# ABHD5 PLIN5 PPI: inhibitors of human ABHD5-perilipin-5 interaction; Split G. princeps luciferase complementation, luminescence, 4 h; inhibition, % at 4 µM; 360,000 tested, 0.78% active; AID 602281;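 active means inhibition above the mean inhibition across every tested compound plus 3 SD, cut at about 22% in these data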;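 further: 0% = DMSO only wells and the 100% control is not disclosed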
# Target sequence (Q00G26 whole entry, looked up): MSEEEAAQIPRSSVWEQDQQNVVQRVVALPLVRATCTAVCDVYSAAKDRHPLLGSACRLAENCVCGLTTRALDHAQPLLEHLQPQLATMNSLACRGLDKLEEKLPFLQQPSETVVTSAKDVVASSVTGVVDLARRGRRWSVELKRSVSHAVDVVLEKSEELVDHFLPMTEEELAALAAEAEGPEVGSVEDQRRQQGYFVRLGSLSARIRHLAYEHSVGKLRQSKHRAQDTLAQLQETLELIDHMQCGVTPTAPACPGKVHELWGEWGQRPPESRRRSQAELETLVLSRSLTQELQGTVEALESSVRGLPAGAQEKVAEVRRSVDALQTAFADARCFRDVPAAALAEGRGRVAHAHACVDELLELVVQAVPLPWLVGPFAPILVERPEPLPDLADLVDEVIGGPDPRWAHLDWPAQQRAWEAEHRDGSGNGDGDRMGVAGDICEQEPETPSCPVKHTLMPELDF
# Target sequence (Q8WTS1 whole entry, looked up): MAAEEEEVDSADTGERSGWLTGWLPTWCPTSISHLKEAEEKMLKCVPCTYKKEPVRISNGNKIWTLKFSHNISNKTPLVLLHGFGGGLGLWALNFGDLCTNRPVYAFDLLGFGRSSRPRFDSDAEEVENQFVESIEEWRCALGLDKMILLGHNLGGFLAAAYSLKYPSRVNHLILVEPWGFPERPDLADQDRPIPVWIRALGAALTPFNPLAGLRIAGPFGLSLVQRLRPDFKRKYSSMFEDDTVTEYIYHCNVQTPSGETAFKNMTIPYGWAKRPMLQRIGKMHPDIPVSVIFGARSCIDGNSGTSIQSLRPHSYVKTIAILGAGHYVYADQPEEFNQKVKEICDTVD
# NadD inh: blocks S. aureus nicotinate mononucleotide adenylyltransferase | purified NadD enzyme, colorimetric absorbance read-out | inhibition, % at 20 µM | 360,000 tested, 0.78% active | AID 602399; in the data active means inhibition above about 26%
# HCV core dimer: HCV core protein dimerization inhibition. TR-FRET GST/Flag-core106 dimerization, 1536-well. inhibition, % at 5 µM. 300,000 tested, 0.33% active. AID 1899;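 active means inhibition above the mean of all tested compounds plus 3 SD, set per screening campaign, cut at about 45% in these data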
#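 assay system = GST-tagged and Flag-tagged HCV core protein residues 1-106 | controls = unlabelled core106 and no-GST-core106 wells | incubation = compound-protein-antibody incubation 4 h at 22.5 °C | probe or stimulus = Eu donor and XL665 acceptor anti-tag antibodies | read-out = % inhibition based on acceptor/donor emission ratio | signal = TR-FRET 671 and 617 nm emission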
# rCAG RNA binder: molecules binding r(CAG) RNA repeats | r(CAG) RNA repeat, TO-PRO-1 dye displacement fluorescence | inhibition, % at 3 µM | 370,000 tested, 1.3% active | AID 651821;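 active means inhibition above the plate cutoff, the mean of all test compounds on that plate plus 3 SD, cut at about 35% in these data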;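 further: 0% = DMSO alone and 100% = 100 µM mitoxantrone as full dye displacement; higher means more dye released from RNA so lower well fluorescence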
# rCAG binder conf: r(CAG) RNA repeat binding, confirmation | TO-PRO-1 dye displacement fluorescence | inhibition, % at 3 µM | AID 652065 | 4,300 tested, 70% active | shares compounds with rCAG RNA binder;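 active means inhibition above a per-plate cutoff, the mean inhibition of sample wells plus 3 SD, cut at about 35% in these data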;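 further: loss of TO-PRO-1 fluorescence as compound displaces dye from 1x1 AA loop RNA; 0% = DMSO only wells and 100% = 100 µM mitoxantrone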
# dCAG dye counter: disrupts DNA CAG TO-PRO-1 complex, flagging rCAG hits; shares compounds with rCAG RNA binder; d(CAG) DNA oligo TO-PRO-1 dye displacement, fluorescence; inhibition, % at 3 µM; 4,300 tested, 94% active; AID 652068;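 active means inhibition above its plate's cutoff, the mean test-well inhibition plus 3 SD, cut at about 4.8% in these data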;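 further: 0% = DNA dye mix with DMSO and 100% = 100 µM mitoxantrone; hits displace the dye from DNA and so lower well fluorescence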
# Starred values were filed as active, the others as inactive; . = no result given.
SMILES,ABHD5 PLIN5 PPI,NadD inh,HCV core dimer,rCAG RNA binder,rCAG binder conf,dCAG dye counter
COC(=O)c1scc(C#N)c1N/N=C(\C#N)S(=O)(=O)c1ccc(Cl)cc1,0,4,4,41*,66*,21*
COC(=O)CC1=NN(c2ccccc2)C(=O)/C1=C\c1ccc(OC)cc1,8,-1,-6,42*,29,8.3*
COc1ccc(C2CC(c3ccccc3)=NN2c2ccc(Cl)c(C(=O)O)c2)cc1 (configuration not stated),3,5,23,61*,55*,17*
Cc1ccc(Nc2ccc(N)cc2S(=O)(=O)O)cc1,-7,2,-11,36*,26,7.2*
O=C(Nc1ccccc1)OC1CC2CC1[C@H]1CCCCN1[C@H]2Cc1ccccc1 (some centres not stated),.,.,.,4,.,.
COc1cc(/C=C2\SC(=S)N(NC(=O)c3ccccc3O)C2=O)ccc1O,-6,-2,-36,55*,34,13*
Cn1c(SCC(=O)Nc2ccc(S(=O)(=O)Nc3nccs3)cc2)nc2sc3c(c2c1=O)CCCC3,.,.,.,74*,77*,43*
CC(C)N(C[C@@H]1CSCCS(=O)(=O)N1)C1CCCCC1,.,.,.,1,.,.
Cc1ccc2nc(N(CCCN(C)C)C(=O)CS(=O)(=O)c3ccccc3)sc2c1,-3,-8,-3,1,.,.
COCCN(C[C@@H]1[C@H](c2ccccc2)[C@H](CO)N1c1nc(C)c(C)s1)S(=O)(=O)c1ccccc1[N+](=O)[O-],.,.,.,8,.,.
N#C/C(=C\c1ccc(OCc2ccccc2)cc1)C(=O)Nc1nc2c(s1)CCN(Cc1ccccc1)C2,-5,29,14,10,.,.
O=[N+]([O-])c1cc([N+](=O)[O-])c2cc3ccccc3nc2c1,6,11,-7,6,.,.
Oc1ccc(-c2nc3ccccc3s2)c(O)c1,-3,-2,3,12,.,.
Cc1cc(=O)[nH]c(SCC(=O)Nc2nc3ccccc3s2)n1,-13,-1,-2,7,.,.
Cc1cccc(NC(=S)/N=C(\N)Nc2nc(C)c3cc(C)ccc3n2)c1,-24,17,18,24,.,.
O=C(/C=C/c1cccs1)Nc1scc(-c2ccccc2)c1C(=O)O,4,14,.,37*,36*,11*
COC(=O)/C(=C/c1cccnc1)NC(=O)c1ccccc1,3,-2,-4,3,.,.
Cn1c(=O)c(C(=O)Nc2ccccc2S(N)(=O)=O)c(O)c2ccccc21,5,-5,0,12,.,.
CCOC(=O)[C@@]12CCCC=C1N(CCc1ccc(Cl)cc1)C(=O)[C@H]2CC(=O)NCc1ccc(OC)c(OC)c1,.,.,.,7,.,.
O=S(=O)(N/N=C1/CC(c2ccccc2)Oc2ccccc21)c1ccccc1 (configuration not stated),-5,1,.,36*,32,9.6*
Cc1ccc(S(=O)(=O)Nc2ccccc2C(=O)OC(C)C(=O)Nc2ccc3ccccc3c2)cc1[N+](=O)[O-] (configuration not stated),-6,20,47*,39*,42*,17*
N#Cc1cccc(NC(=O)COC(=O)c2cc(S(=O)(=O)Nc3ccccc3Cl)ccc2O)c1,-11,2,.,52*,45*,15*
CNC(=S)N=Nc1c(O)[nH]c2ccc(C(C)C)cc12,3,-2,-6,7,.,.
O=S1(=O)N[C@@H](Cc2ccccc2)COc2cc(NCCCN3CCOCC3)ccc21,.,.,.,2,.,.
CCOc1ccc(NC(=O)c2cc(-c3ccc(Cl)cc3)nc3ccccc23)cc1,.,.,.,5,.,.
COc1ccc(NC(=O)CSc2nc(O)cc(=O)n2-c2ccccc2)cc1,2,0,.,38*,14,7.5*
Cc1cc(N2C(=O)C(O)=C(C(=O)c3ccco3)C2c2cccc(Oc3ccccc3)c2)no1 (configuration not stated),-7,16,6,58*,59*,21*
COc1ccc(/C=C2\SC(=Nc3ccccc3Cl)NC2=O)c(OC)c1,0,18,.,39*,46*,13*
CCNC(=O)N(C)[C@H]1C[C@H]2c3[nH]c4c(-c5ccc6c(c5)OCO6)cccc4c3CCN2C(=O)[C@H]1[C@H](C)O,.,.,.,6,.,.
Cc1cccc(N/N=C/c2ccc(O)c(O)c2O)c1,-13,1,1,43*,43*,16*
